Test results taken from ChEMBL document CHEMBL1141315, “Structures and radical-scavenging activities of phenolic constituents from the bark of Picea jezoensis var. jezoensis” (J Nat Prod, 2007).

Tests used:
[1] = tested on: Radical scavenging activity; assay: Antioxidant activity assessed as DPPH radical scavenging activity; type: functional
Outline: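 Test sample in EtOH mixed with 0.1 M HOAc–NaOAc buffer (pH 5.5) and DPPH in EtOH (800 µM stock). Reacted 30 min at room temperature in microplate wells; absorbance read at 517 nm. Value reported as SC50 (50% scavenging concentration).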

[2] = Antioxidant activity assessed as superoxide anion radical scavenging activity; type: functional
Outline: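 Superoxide generated by xanthine–xanthine oxidase in 0.05 M Na2CO3 (pH 10.2) with xanthine, EDTA, BSA and nitroblue tetrazolium (stocks 3 mM, 3 mM, 1.5 mg/mL, 0.75 mM); reaction started with xanthine oxidase (0.1 mg/mL stock). Incubated 20 min at 25 °C, stopped with CuCl2, absorbance at 560 nm; IC50 reported.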

Structure (SMILES)	SC50 [1]	IC50 [2]
Oc1cc(O)cc([C@H]2c3c(cc(O)c4c3O[C@H](c3ccc(O)c(O)c3)[C@@H](O)C4)O[C@@H]2c2ccc(O)c(O)c2)c1 [JEZONOCINOL B]	11.8 µM	1800 nM
Oc1cc(O)cc([C@@H]2c3c(cc(O)c4c3O[C@H](c3ccc(O)c(O)c3)[C@@H](O)C4)O[C@H]2c2ccc(O)c(O)c2)c1 [JEZONOCINOL A]	9.92 µM	2030 nM
O=C(O)c1ccc(O)c(O)c1 [PROTOCATECHUIC ACID]	17.3 µM	3310 nM
Oc1cc(O)c2c(c1)O[C@H](c1ccc(O)c(O)c1)[C@@H](O)C2 [CIANIDANOL]	11.4 µM	2310 nM
O=C1c2c(O)cc(O)cc2O[C@H](c2ccc(O)c(O)c2)[C@H]1O [(+)-TAXIFOLIN]	10.4 µM	1410 nM
O=C1C=C2O[C@H](c3ccc(O)c(O)c3)[C@@H](O)[C@@H]3c4c(O)cc(O)cc4[C@H](C23)[C@H](c2ccc(O)c(O)c2)C1 (stereo partly specified)	3.83 µM	–
O=Cc1ccc(O)c(O)c1 [PROTOCATECHUALDEHYDE]	12.2 µM	25300 nM
O=C(O)c1cc(O)c(O)c(O)c1 [GALLIC ACID]	8.08 µM	530 nM
O=C(O)/C=C/c1ccc(O)cc1 [COUMARIC ACID]	117 µM	104000 nM
COc1cc([C@@H]2Oc3c(OC)cc(CCCO)cc3[C@H]2CO)ccc1O [DIHYDRODEHYDRODICONIFERYL ALCOHOL]	69.1 µM	344000 nM
COc1cc([C@H]2c3cc(O)c(OC)cc3C[C@@H](CO)[C@@H]2CO)ccc1O [ISOLARICIRESINOL]	13.7 µM	70700 nM
